Sampled rows, rich in hits. Any-hit rate of the full collection: about 3.8%.
TMEM16A inh: TMEM16A chloride channel inhibitors, primary screen, cell-based, HTS; Anoctamin-1 (Mus musculus), Q8BHY3; HEK293 TMEM16A/YFP iodide influx fluorescence, ionomycin; normalized B-score (activity score, 25-100; higher = stronger inhibition) at 10 µM; actives 1.2% (n = 310,000); AID 588511, 2011;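 active = ratio plate-corrected score three or more library SD toward inhibition, starting fluorescence score within five deviations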;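 note: score derived from kinetic fluorescence span divided by baseline fluorescence per well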
MC4R ag barr: MC4R agonists recruiting beta-arrestin, primary screen, cell-based, luminescence, agonist arm of biased-ligand search; activation, % at 8.9 µM; U2OS MC4R beta-arrestin complementation; percent of melanotan II response, DMSO zero; AID 540308, 2011; actives 0.98% (n = 360,000); Melanocortin receptor 4 (Homo sapiens), P32245;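 active = activation above a per-plate cutoff, the mean activation of sample wells on that plate plus 3 SD, cut at about 8% in these data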
Target sequence (P32245 whole entry, looked up): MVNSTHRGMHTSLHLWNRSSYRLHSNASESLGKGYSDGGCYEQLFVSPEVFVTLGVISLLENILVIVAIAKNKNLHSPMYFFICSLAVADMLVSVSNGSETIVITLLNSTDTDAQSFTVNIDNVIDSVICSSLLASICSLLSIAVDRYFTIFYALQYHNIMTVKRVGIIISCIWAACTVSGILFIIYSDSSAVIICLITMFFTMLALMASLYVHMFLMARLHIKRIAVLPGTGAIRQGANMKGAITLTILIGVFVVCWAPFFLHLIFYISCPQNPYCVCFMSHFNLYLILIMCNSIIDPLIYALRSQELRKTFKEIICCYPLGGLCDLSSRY
MC4R antag cAMP: MC4R antagonists of cAMP signaling, primary screen, cell-based, TR-FRET, antagonist arm of biased-ligand search. Melanocortin receptor 4 (Homo sapiens), P32245. MC4R-expressing cells, MTII-stimulated cAMP, LANCE TR-FRET. inhibition, % at 6.5 µM. actives 0.48% (n = 360,000);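 active = inhibition above its plate's cutoff, the mean of tested wells on that plate plus 3 SD, cut at about 29% in these data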
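Material: U2OS-MC4R stable cell line | Reagent: Melanotan II challenge after compound preincubation | Doses: One concentration, 6.5 µM nominal | Incubation: 30-min compound preincubation, 1-h Melanotan II challenge, 1-h detection, room temperature | Signal: TR-FRET cAMP assay | Replicates: One well per compound, no replicates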
Beta apoptosis: inhibitors of cytokine-induced beta cell apoptosis, primary screen, luminescence; INS-1E cytokine-induced death, ATP luminescence, 48 h; percent of positive-control rescue, neutral wells zero; protection from apoptosis, % (no concentration beside the values); actives 0.8% (n = 300,000); AID 435005, 2010;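 active = Every replicate reaches about 75%, or at least half do and their mean reaches it too, limit read from the data; inconclusive = At least half of replicates reach the limit but their mean does not; inactive = Under half of replicates reach the limit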;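 note: higher means more ATP so stronger rescue from cytokine killing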
ANO1 activ: TMEM16A chloride channel activators or potentiators, primary screen, cell-based, HTS; HEK293 TMEM16A/YFP-H148Q/I152L, iodide quench fluorescence; hits give low values; actives 0.3% (n = 340,000); AID 623877, 2012; B-score at 10 µM;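 active = fluorescence-ratio B-score plate-corrected deviation score at least 3 library SD below zero, with starting fluorescence score within 5 deviations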;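 note: channel opened by trigger with iodide after compound preincubation; score built on the fluorescence ratio of max minus min over baseline; more negative score means more quench and so TMEM16A activation or potentiation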
CSC inhib: cancer stem cell viability inhibitors, primary screen, luminescence | actives 1.1% (n = 300,000) | AID 2717, 2010 | inhibition, % at 7.5 µM | cancer stem cell-like cells viability; in the data active = inhibition above about 75%; inconclusive = no clear call, values can overlap the other calls; tested in HMLE shEcad cells
Each line names hits and unclear results; the compound was inactive in the other large screens; ! = repeats disagree.

CC(C)C(=O)NC(c1ccco1)c1ccc2cccnc2c1O (stereo unspecified)	Beta apoptosis 116.8
Cc1nc2ccc(NC(=O)c3cccs3)cc2c(=O)n1Cc1ccc(Cl)cc1	TMEM16A inh 100
CN(c1ccccc1)c1ccc(/C=C(\C#N)c2nnc3n2CCCCC3)cc1[N+](=O)[O-]	CSC inhib 80
CCN1CCN(Cc2ccc(NC(=O)c3cc(NC(=O)c4cnn(-c5ccccc5)c4N)cc(OC)c3)cc2C(F)(F)F)CC1	Beta apoptosis 109, CSC inhib 131
CCCN(CC(=O)Nc1ccccc1OC)C(=O)c1ccc(S(=O)(=O)NCc2ccco2)cc1	ANO1 activ -45 (no result: TMEM16A inh)
O=C(Nc1nnc(SCC(=O)N2CCCc3ccccc32)s1)c1ccccc1	none
COc1ccc(C(=O)N/N=C(\C)c2ccccn2)cc1OC	Beta apoptosis 98, CSC inhib 91
COc1ccc2oc(C(=O)OCC(=O)Nc3ccccc3)c(C)c2c1	none
COC(=O)c1csc(C2OC(CO)C(O)C2O)n1 (stereo unspecified)	none (no result: TMEM16A inh, Beta apoptosis, ANO1 activ, CSC inhib)
CC(=O)Nc1cccc(NS(=O)(=O)c2cc3c4c(c2)CCN4C(=O)CC3)c1	none
COc1ccc(C)cc1NC(=O)C1CCCCN1S(=O)(=O)c1ccccc1 (stereo unspecified)	none (no result: TMEM16A inh)
O=C(Nc1ccc2c(c1)OCO2)c1cc(-c2cccc(O)c2)on1	CSC inhib 100
Cc1cccc(C(=O)NNC(=O)c2ccc3ccccc3c2)c1	none (no result: TMEM16A inh, Beta apoptosis, CSC inhib)
Cc1ccc(Nc2nc(Nc3ccc(C)cc3)nc(SC3=NCCS3)n2)cc1	none
CC(C)n1cnc2c(NCc3ccccc3)cc(Cc3ccc(F)cc3)cc21	CSC inhib 129 (no result: TMEM16A inh)
COc1ccccc1OC(C)C(=O)Nc1nc(-c2ccc(S(=O)(=O)N3CCOCC3)cc2)cs1 (stereo unspecified)	none
O=C(O)c1nccnc1C(=O)Nc1ccc(Cl)cn1	none
CC(CN1CCCC1)OC(=O)c1ccc(Br)cc1 (stereo unspecified)	none
CCN(CC)S(=O)(=O)c1ccc(N2CCN(c3ccccc3OC)CC2)c(N)c1	Beta apoptosis 126
Cc1cc2oc3ccc(NCCCN4CCOCC4)cc3c(=O)c2cc1C	none
O=C(N/N=C/c1ccc(O)cc1)c1cc(C23CC4CC(CC(C4)C2)C3)[nH]n1	CSC inhib 80
COc1cc2c3nnc(-c4ccc(F)cc4)c-3cn(Cc3ccc(F)cc3)c2cc1OC	none
CCCCc1ccc(/C(C)=N/Nc2cc(N3CCOCC3)nc(C)n2)cc1	CSC inhib 79.9
CC[C@@]1(O)C(=O)OCc2c1cc1n(c2=O)Cc2cc3c(N)cccc3nc2-1	Beta apoptosis 98
Clc1ccc(Cn2ncc3c(NCc4ccccc4)ncnc32)c(Cl)c1	CSC inhib 77 (no result: MC4R ag barr, MC4R antag cAMP, ANO1 activ)
COc1cc(OC)cc(C(=O)Nc2ccccc2C(=O)NC2CC2)c1	none (no result: TMEM16A inh, CSC inhib)
CC(c1ccco1)N(C(=O)c1cccc(S(=O)(=O)N(C)C)c1)c1ccccn1 (stereo unspecified)	none
CCO[C@H]1OC(C(=O)N2CCN(Cc3ccc4c(c3)OCO4)CC2)=C[C@@H](c2csc3ccccc23)[C@@H]1CCCO	Beta apoptosis 85
CNc1cncc(-c2ccc(OC)cc2)n1	none (no result: TMEM16A inh, Beta apoptosis, ANO1 activ, CSC inhib)
COC(=O)C[C@](O)(CCCC(C)(C)O)C(=O)O[C@@H]1C(OC)=C[C@]23CCCN2CCc2cc4c(cc2[C@H]13)OCO4	Beta apoptosis 78, CSC inhib 98 (no result: MC4R ag barr, MC4R antag cAMP, ANO1 activ)
Cc1[nH]nc(-c2ccc(O)cc2O)c1-c1ccc(Cl)cc1	TMEM16A inh 100
Cc1ccc(NC(=O)COc2cccc(Oc3ccccc3)c2)cc1S(=O)(=O)N1CCOCC1	none (no result: TMEM16A inh, CSC inhib)
O=C(COC(=O)c1ccccc1O)Nc1ccc(S(=O)(=O)N2CCCCC2)cc1	none
Cc1cccc(CS(=O)(=O)c2nnc([C@H](Cc3ccccc3)NC(=O)OC(C)(C)C)o2)c1	CSC inhib 95
Cc1ccc(S(=O)(=O)c2cc3cc(Br)ccc3oc2=O)cc1	none
COC(=O)c1ccc(COc2ccccc2/C=C(\C#N)C(=O)Nc2c(C)cccc2C)cc1	Beta apoptosis 107, CSC inhib 102
Nc1ccn([C@@H]2O[C@H](CNC(=O)[C@@H](Cc3cn(COCc4ccccc4)cn3)NC=O)[C@@H](O)[C@H]2O)c(=O)n1	none (no result: TMEM16A inh, Beta apoptosis, ANO1 activ, CSC inhib)
C[C@H]1CN([C@@H](C)CO)C(=O)c2cc(-c3cccc(F)c3)cnc2O[C@H]1CN(C)C(=O)c1cnccn1	none (no result: TMEM16A inh, Beta apoptosis, ANO1 activ, CSC inhib)
CCOC(=O)c1sc(NC(=O)CSc2nc(C)cc(C)n2)c(C#N)c1C	none
Cc1cc(-c2csc3nc[nH]c(=S)c23)cc(C)c1C	CSC inhib 104
C[C@@H]1CN([C@H](C)CO)C(=O)c2c(c3ccccc3n2C)-c2ccccc2CO[C@@H]1CN(C)S(=O)(=O)c1cccs1	none (no result: TMEM16A inh, Beta apoptosis, ANO1 activ, CSC inhib)
O=C(COc1ccc(S(=O)(=O)N2CCOCC2)cc1Cl)NCc1ccc2c(c1)OCO2	none (no result: TMEM16A inh, Beta apoptosis, ANO1 activ, CSC inhib)
ON1C(c2ccc(Cl)cc2Cl)N(O)[C@H]2CCCC[C@H]21 (stereo partly specified)	TMEM16A inh 100
Cc1cc(OC(C)C(=O)NCCc2c[nH]c3ccccc23)c2c(C)cc(=O)oc2c1 (stereo unspecified)	ANO1 activ -10
COc1ccc(N/N=C/c2c(C(=O)O)ccc3ccccc23)cc1	Beta apoptosis 116, CSC inhib 109
O=C(O)c1ccc(NC2=C(Cl)C(=O)c3ccccc3C2=O)cc1	TMEM16A inh 100, CSC inhib 102.3
Cc1ccc(OCCNC(=O)CCNC(=O)c2ccc(Cl)cc2)cc1	ANO1 activ -26 (no result: TMEM16A inh, CSC inhib)
COc1cc(OC)cc(C(=O)NNC(=O)C2CCC2)c1	none (no result: TMEM16A inh, Beta apoptosis, ANO1 activ, CSC inhib)
COc1ccc(-c2cnc(N)nc2-c2ccc(OC)cc2O)cc1	ANO1 activ -17
CNC(=O)c1cc(C(=O)c2ccc(F)cc2C(F)(F)F)c[nH]1	none
COc1ccc(F)cc1C1=CC(=O)C[C@H](c2ccc3c(c2)OCO3)C1	none (no result: TMEM16A inh)
C(=C\c1nc2ccccc2[nH]1)/c1ccccc1	CSC inhib 82
Cc1ccc2nc(-c3ccc(NS(=O)(=O)c4ccc(F)c(F)c4)cc3)sc2c1	CSC inhib 103
C#CCOCCOCCOCCNc1nc(N2CCN(C(=O)CCCCCCCCCCNC(=O)[C@H](CO)n3cc(CCCSC)nn3)CC2)nc(N2CCN(C(=O)CCCCCCCCCCNC(=O)[C@H](CCCCN)n3cc(C[C@@H](C)CC)nn3)CC2)n1	CSC inhib 127 (no result: MC4R ag barr, MC4R antag cAMP, ANO1 activ)
COc1ccccc1N(C)S(=O)(=O)c1ccc(C)c(C(=O)NCc2ccccn2)c1	none (no result: TMEM16A inh)
CC(C)NC(=O)c1ccccc1NC(=O)/C=C/c1cccc([N+](=O)[O-])c1	Beta apoptosis 113, CSC inhib 96
N#Cc1c(N)nc2c(c1-c1ccc3c(c1)OCO3)CCc1ccccc1-2	CSC inhib 82
Cc1ccc(S(=O)(=O)N2C[C@]3(O)C[C@@H]4C(=O)N(c5ccccc5)C(=O)[C@@H]4C[C@]3(OC(=O)Nc3cccs3)C2)cc1	none (no result: TMEM16A inh, Beta apoptosis, ANO1 activ, CSC inhib)

High-throughput results (PubChem)
